Key:
[1] = target: Mitogen-activated protein kinase 14 (Homo sapiens, UniProt Q16539); test: Inhibition of human p38-alpha expressed in Escherichia coli
THP-1 = test: Inhibition of LPS-induced TNFalpha production in human THP1 cells by ELISA; assay type: functional, cell-based
Method in brief: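 THP-1 cells grown in RPMI 1640 with 10% FBS, 40000 cells/well. Compound or vehicle was added (1% DMSO final), then LPS at 1 μg/mL final. Cells were incubated overnight at 37 °C, 5% CO2. TNF in the supernatant was measured by sandwich ELISA: anti-human TNF capture, biotinylated polyclonal detection, streptavidin-peroxidase read-out.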

Sequence of Mitogen-activated protein kinase 14 (Q16539 whole entry): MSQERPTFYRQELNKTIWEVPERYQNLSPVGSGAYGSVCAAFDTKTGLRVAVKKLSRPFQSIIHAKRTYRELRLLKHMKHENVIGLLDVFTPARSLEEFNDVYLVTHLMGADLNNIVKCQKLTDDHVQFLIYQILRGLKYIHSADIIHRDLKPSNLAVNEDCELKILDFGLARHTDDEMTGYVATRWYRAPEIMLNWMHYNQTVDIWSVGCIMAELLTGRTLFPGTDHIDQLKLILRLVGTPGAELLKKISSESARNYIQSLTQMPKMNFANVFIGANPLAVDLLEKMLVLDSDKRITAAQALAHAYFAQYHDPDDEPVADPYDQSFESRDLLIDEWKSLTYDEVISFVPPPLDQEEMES

SMILES	IC50 [1] [nM]	IC50 (THP-1) [nM]
COC(=O)c1ccc(C)c(Nc2nc(N[C@H]3CCNC3)nc(N(C)CC(C)(C)C)n2)c1	346	> 250
Cc1ccc(C(N)=O)cc1Nc1nc(NC[C@@H]2CC[C@H]3C[C@@H]2C3(C)C)nc(N[C@H]2CCNC2)n1	53	1100
CONC(=O)c1ccc(C)c(Nc2nc(N[C@H]3CCNC3)nc(N(C)CC(C)(C)C)n2)c1	8	16
CONC(=O)c1ccc(C)c(Nc2nc(N(C)CC(C)(C)C)nc(N3CCN(C)CC3)n2)c1	57	158
Cc1ccc(C(=O)NO)cc1Nc1nc(N[C@H]2CCNC2)nc(N(C)CC(C)(C)C)n1	16	150
Cc1ccc(C(N)=O)cc1Nc1nc(NCCc2ccc(F)cc2)nc(N[C@H]2CCNC2)n1	227	> 5000
Cc1ccc(C(=O)O)cc1Nc1nc(N(C)CC(C)(C)C)nc(N2CCCN(C)CC2)n1	> 1000	
CONC(=O)c1ccc(C)c(Nc2nc(N(C)CC(C)(C)C)nc(N3CCCNCC3)n2)c1	52	131
Cc1ccc(C(N)=O)cc1Nc1nc(NC[C@@H]2CC[C@H]3C[C@@H]2C3(C)C)nc(N2CCCNCC2)n1	1360	1700
Cc1ccc(C(N)=O)cc1Nc1nc(NC[C@@H]2CC[C@H]3C[C@@H]2C3(C)C)nc(N2CCCN(C)CC2)n1	1420	
Cc1ccc(C(N)=O)cc1Nc1nc(N[C@H]2CCNC2)nc(N(C)CC2CCCCC2)n1	250	1300
Cc1ccc(C(=O)NC2CCCC2)cc1Nc1nc(N[C@H]2CCNC2)nc(N(C)CC(C)(C)C)n1	100	130
